Experimental data from ChEMBL document CHEMBL1157855, “Synthesis and biological activity of n-butylphthalide derivatives” (Eur J Med Chem, 2010).

Columns and labels:
[1] = test system: Aorta; experiment: Vasorelaxant activity in rat thoracic aorta assessed as relaxation of resting tension
[2] = test system: Aorta; experiment: Vasorelaxant activity in rat thoracic aorta assessed as inhibition of norepinephrine-induced contractions Ca2+-free medium; format: functional, tissue-based
[3] = Toxicity in ip dosed mouse; format: organism-based; conditions: in vivo
Outline: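 Acute toxicity test in mice with test article given by intraperitoneal injection; read-out was the LD50 (mg/kg).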

Compound	Activity [1]	IC50 [2]	inhibition [2]	LD50 [3]
CCCCC1OC(=O)c2ccc(Cl)cc21 (stereo not given)	Dose-dependent effect			
CCCCC1OC(=O)c2ccc(Br)cc21 (stereo not given)	Dose-dependent effect			
CCCCC1OC(=O)c2cc(F)ccc21 (stereo not given)		132 µM	Dose-dependent effect	593 mg/kg
CCCCC1OC(=O)c2ccccc21 (stereo not drawn) [RAC-3-N-BUTYLPHTHALIDE]		130 µM		751 mg/kg
CCCCC1OC(=O)c2cc(Br)ccc21 (stereo not given)		107 µM	Dose-dependent effect	> 1000 mg/kg
